According to ChEMBL document CHEMBL1123589, “Phenylpiperazine-based radiopharmaceuticals for brain imaging. 3. Synthesis and evaluation of radioiodinated 1-alkyl-4-phenylpiperazines” (J Med Chem, 1987):

How the values were obtained:
Details in all cases: in vivo
Rattus norvegicus [1] = test: The biodistribution of the [125I]-labeled compound in rats after intravenous injection was evaluated in muscle at 1.00 hrs (ID.kg/g); assay type: ADME, organism-based, Muscle tissue
Summary of the method: (§1)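 Male Sprague-Dawley rats (250–300 g) under ether anesthesia given iv 0.1 mL saline containing 10–15 μCi of NCA ¹²⁵I-labeled agent (chloramine-T iodination, HPLC-purified). Groups of 3 killed at 0.25, 1 and 4 h. Blood and tissues excised, weighed and γ-counted. Values are mean (range) of % injected dose × body mass (kg) per gram of tissue.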

Rattus norvegicus [2] = test: The biodistribution of the [125I]-labeled compound in rats after intravenous injection was evaluated in heart at 1.00 hrs (ID.kg/g); assay type: ADME, organism-based
Summary of the method: (§2)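 Male Sprague-Dawley rats (250–300 g) under ether anesthesia were given an iv injection of no-carrier-added 125I-labelled agent (10–15 μCi in 0.1 mL saline). The agent was iodinated with chloramine-T in acetate buffer and purified by C-18 HPLC. Groups of N = 3 were killed at 0.25, 1 and 4 h. Blood and tissues were weighed and γ-counted. Values are % ID·kg/g, mean (range).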

Rattus norvegicus [3] = test: The biodistribution of the [125I]-labeled compound in rats after intravenous injection was evaluated in lung at 4.00 hrs; value ranges from 0.19-0.25 (ID.kg/g); assay type: ADME, organism-based
Summary of the method: (§3)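 Male Sprague-Dawley rats (250–300 g), under ether anesthesia, given 10–15 μCi of the NCA ¹²⁵I-labeled agent iv in 0.1 mL saline. Groups of N = 3 were killed at 0.25, 1 or 4 h. Blood and tissues were removed, weighed and counted in a γ-well scintillation counter. Values are mean % ID·kg/g (range).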

Rattus norvegicus [4] = test: The biodistribution of the [125I]-labeled compound in rats after intravenous injection was evaluated in adrenal at 4.00 hrs; value ranges from 0.90-0.97 (ID.kg/g); assay type: ADME, organism-based; summary of the method: as §2
Rattus norvegicus [5] = test: The biodistribution of the [125I]-labeled compound in rats after intravenous injection was evaluated in kidney at 1.00 hrs; value ranges from 0.29-0.35 (ID.kg/g); assay type: ADME, organism-based; summary of the method: as §3
Rattus norvegicus [6] = test: The biodistribution of the [125I]-labeled compound in rats after intravenous injection was evaluated in adrenal at 1.00 hrs; value ranges from 0.83-0.85 (ID.kg/g); assay type: ADME, organism-based; summary of the method: as §2
Rattus norvegicus [7] = test: The biodistribution of the [125I]-labeled compound in rats after intravenous injection was evaluated in blood at 1.00 hrs (ID.kg/g); assay type: ADME, organism-based; summary of the method: as §2
Rattus norvegicus [8] = test: The biodistribution of the [125I]-labeled compound in rats after intravenous injection was evaluated in liver at 4.00 hrs; value ranges from 0.42-0.55 (ID.kg/g); assay type: ADME, organism-based; summary of the method: as §3
Rattus norvegicus [9] = test: The biodistribution of the [125I]-labeled compound in rats after intravenous injection was evaluated in liver at 0.25 hr; value ranges from 0.19-0.27 (ID.kg/g); assay type: ADME, organism-based; summary of the method: as §3
Rattus norvegicus [10] = test: The biodistribution of the [125I]-labeled compound in rats after intravenous injection was evaluated in thyroid at 0.25 hrs; value ranges from 1.12-1.29 (ID.kg/g); assay type: ADME, organism-based, Thyroid gland; summary of the method: as §1
Rattus norvegicus [11] = test: The biodistribution of the [125I]-labeled compound in rats after intravenous injection was evaluated in brain at 4.00 hrs; value ranges from 0.17-0.21 (ID.kg/g); assay type: ADME, organism-based; summary of the method: as §2
Rattus norvegicus [12] = test: The biodistribution of the [125I]-labeled compound in rats after intravenous injection was evaluated in kidney at 0.25 hr; value ranges from 0.37-0.45 (ID.kg/g); assay type: ADME, organism-based; summary of the method: as §3
Rattus norvegicus [13] = test: The biodistribution of the [125I]-labeled compound in rats after intravenous injection was evaluated in liver at 1.00 hrs; value ranges from 0.34-0.44 (ID.kg/g); assay type: ADME, organism-based; summary of the method: as §3
Rattus norvegicus [14] = test: The biodistribution of the [125I]-labeled compound in rats after intravenous injection was evaluated in thyroid at 4.00 hrs; value ranges from 3.21-5.02 (ID.kg/g); assay type: ADME, organism-based, Thyroid gland; summary of the method: as §1
Rattus norvegicus [15] = test: The biodistribution of the [125I]-labeled compound in rats after intravenous injection was evaluated in lung at 0.25 hrs; value ranges from 0.55-0.57 (ID.kg/g); assay type: ADME, organism-based; summary of the method: as §3
Rattus norvegicus [16] = test: The biodistribution of the [125I]-labeled compound in rats after intravenous injection was evaluated in adrenal at 0.25 hrs; value ranges from 0.58-0.61 (ID.kg/g); assay type: ADME, organism-based; summary of the method: as §2
Rattus norvegicus [17] = test: The biodistribution of the [125I]-labeled compound in rats after intravenous injection was evaluated in thyroid at 1.00 hrs; value ranges from 1.22-1.36 (ID.kg/g); assay type: ADME, organism-based, Thyroid gland; summary of the method: as §1
Rattus norvegicus [18] = test: The biodistribution of the [125I]-labeled compound in rats after intravenous injection was evaluated in kidney at 4.00 hrs; value ranges from 0.18-0.23 (ID.kg/g); assay type: ADME, organism-based; summary of the method: as §3
Rattus norvegicus [19] = test: The biodistribution of the [125I]-labeled compound in rats after intravenous injection was evaluated in heart at 4.00 hrs; value ranges from 0.05-0.06 (ID.kg/g); assay type: ADME, organism-based; summary of the method: as §3
Rattus norvegicus [20] = test: The biodistribution of the [125I]-labeled compound in rats after intravenous injection was evaluated in fat at 1.00 hrs (ID.kg/g); assay type: ADME, organism-based, Adipose tissue; summary of the method: as §2
Rattus norvegicus [21] = test: The biodistribution of the [125I]-labeled compound in rats after intravenous injection was evaluated in muscle at 0.25 hrs (ID.kg/g); assay type: ADME, organism-based, Muscle tissue; summary of the method: as §1
Rattus norvegicus [22] = test: The biodistribution of the [125I]-labeled compound in rats after intravenous injection was evaluated in blood at 4.00 hrs (ID.kg/g); assay type: ADME, organism-based; summary of the method: as §2
Rattus norvegicus [23] = test: The biodistribution of the [125I]-labeled compound in rats after intravenous injection was evaluated in blood at 0.25 hrs (ID.kg/g); assay type: ADME, organism-based; summary of the method: as §2
Rattus norvegicus [24] = test: The biodistribution of the [125I]-labeled compound in rats after intravenous injection was evaluated in fat at 0.25 hr (ID. kg/g); assay type: ADME, organism-based, Adipose tissue; summary of the method: as §2
Rattus norvegicus [25] = test: The biodistribution of the [125I]-labeled compound in rats after intravenous injection was evaluated in muscle at 4.00 hrs (ID.kg/g); assay type: ADME, organism-based, Muscle tissue; summary of the method: as §1
Rattus norvegicus [26] = test: The biodistribution of the [125I]-labeled compound in rats after intravenous injection was evaluated in lung at 1.00 hrs; value ranges from 0.33-0.37 (ID.kg/g); assay type: ADME, organism-based; summary of the method: as §3
Rattus norvegicus [27] = test: The biodistribution of the [125I]-labeled compound in rats after intravenous injection was evaluated in brain at 1.00 hrs; value ranges from 0.23-0.32 (ID.kg/g); assay type: ADME, organism-based; summary of the method: as §2
Rattus norvegicus [28] = test: The biodistribution of the [125I]-labeled compound in rats after intravenous injection was evaluated in heart at 0.25 hrs; value ranges from 0.11-0.15 (ID.kg/g); assay type: ADME, organism-based; summary of the method: as §2
Rattus norvegicus [29] = test: The biodistribution of the [125I]-labeled compound in rats after intravenous injection was evaluated in brain at 0.25 hrs (ID.kg/g); assay type: ADME, organism-based; summary of the method: as §2
Rattus norvegicus [30] = test: The biodistribution of the [125I]-labeled compound in rats after intravenous injection was evaluated in fat at 4.00 hrs (ID.kg/g); assay type: ADME, organism-based, Adipose tissue; summary of the method: as §2

For `CC(C)CN1CCN(c2ccc(I)cc2)CC1`, the Biodistribution (Rattus norvegicus [1]) was 0.02 %ID·kg/g, the Biodistribution (Rattus norvegicus [2]) was 0.09% and the Biodistribution (Rattus norvegicus [3]) was 0.25%. The Biodistribution (Rattus norvegicus [4]) was 0.97%, the Biodistribution (Rattus norvegicus [5]) was 0.35% and the Biodistribution (Rattus norvegicus [6]) was 0.85%. It also gave a Biodistribution (Rattus norvegicus [7]) of 0.01 % ID·kg/g, a Biodistribution (Rattus norvegicus [8]) of 0.55% and a Biodistribution (Rattus norvegicus [9]) of 0.27%. It also gave a Biodistribution (Rattus norvegicus [10]) of 1.29%, a Biodistribution (Rattus norvegicus [11]) of 0.21% and a Biodistribution (Rattus norvegicus [12]) of 0.45%. The Biodistribution (Rattus norvegicus [13]) was 0.44%, the Biodistribution (Rattus norvegicus [14]) was 5.02% and the Biodistribution (Rattus norvegicus [15]) was 0.57%. The Biodistribution (Rattus norvegicus [16]) was 0.61%, the Biodistribution (Rattus norvegicus [17]) was 1.36% and the Biodistribution (Rattus norvegicus [18]) was 0.23%. The Biodistribution (Rattus norvegicus [19]) was 0.07%, the Biodistribution (Rattus norvegicus [20]) was 0.02 % ID·kg/g and the Biodistribution (Rattus norvegicus [21]) was 0.03 % ID·kg/g. It also gave a Biodistribution (Rattus norvegicus [22]) of 0.01 % ID·kg/g, a Biodistribution (Rattus norvegicus [23]) of 0.01 % ID·kg/g and a Biodistribution (Rattus norvegicus [24]) of 0.02 % ID·kg/g. For the same compound, the Biodistribution (Rattus norvegicus [25]) was 0.03 %ID·kg/g, the Biodistribution (Rattus norvegicus [26]) was 0.37% and the Biodistribution (Rattus norvegicus [27]) was 0.32%. It also gave a Biodistribution (Rattus norvegicus [28]) of 0.15%, a Biodistribution (Rattus norvegicus [29]) of 0.25% and a Biodistribution (Rattus norvegicus [30]) of 0.04%.
